These results are taken from ChEMBL document CHEMBL1629574, “Novel chimeric beta-lactamase CTX-M-64, a hybrid of CTX-M-15-like and CTX-M-14 beta-lactamases, found in a Shigella sonnei strain resistant to various oxyimino-cephalosporins, including ceftazidime” (Antimicrob Agents Chemother, 2009).

SMILES strings stand for the structures. ≈ marks a conversion by molar mass, not a printed value. Some results are limits rather than exact numbers.

Holding throughout (assay type): functional
In experiment [1] the test system is Shigella sonnei. Put plainly: Antimicrobial activity against Shigella sonnei UIH-1 expressing beta-lactamase CTX-M-64 by disk diffusion method in presence of beta-lactamase inhibitor Sulbactam.
Experiment [2] deals with Escherichia coli. The experiment in a line: Antimicrobial activity against Escherichia coli XL-1 Blue harboring beta-lactamase CTx-M-64transconjugant by disk diffusion method in presence of beta-lactamase inhibitor Sulbactam.
The subject of experiment [3] is Escherichia coli. The experiment in a line: Antimicrobial activity against Escherichia coli XL-1 Blue transconjugant harboring beta-lactamase CTX-M-64 by disk diffusion method. In outline:
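Non-β-lactam agents were tested by CLSI disk diffusion. Susceptibility categories were assigned by CLSI criteria.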

The subject of experiment [4] is Shigella sonnei. The experiment in a line: Antimicrobial activity against Shigella sonnei UIH-1 expressing beta-lactamase CTX-M-64 by disk diffusion method. In outline: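 Non-β-lactam susceptibility determined by CLSI disk diffusion on the clinical isolate. Categories assigned by CLSI criteria.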

On to `CCN1CCN(C(=O)N[C@@H](C(=O)N[C@@H]2C(=O)N3C(C(=O)O)=C(CSc4nnnn4C)CS[C@H]23)c2ccc(O)cc2)C(=O)C1=O` [CEFOPERAZONE], for which the MIC in the experiment with Shigella sonnei [1] was 8 µg/mL; with Escherichia coli [2] it was more than 32 µg/mL; in the experiment on Escherichia coli [3], more than 32 µg/mL; in the experiment on Shigella sonnei [4], 8 µg/mL (≈ 12.4 µM).
